# This is a sample that favours compounds with a hit; in the whole collection about 3.7% have one here.
# KCNQ1 inh: inhibitors of human KCNQ1 channel, primary screen, cell-based, thallium flux, high-throughput; CHO-K1 KCNQ1, FluxOR thallium flux fluorescence; active compounds read high; Potassium voltage-gated channel subfamily KQT member 1 (Homo sapiens), P51787; B-score at 10 µM; AID 2642, 2010; 310,000 tested, 1.3% active;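 active = compounds whose thallium flux B-score, printed positive for inhibition, exceeds three library SD while starting fluorescence stays within three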;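 also: channel opened by potassium depolarization with thallium stimulus after 20 min compound exposure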
# KCNQ1 act: potentiators or activators of KCNQ1 channel, primary screen, cell-based, thallium flux, high-throughput; Potassium voltage-gated channel subfamily KQT member 1 (Homo sapiens), P51787; CHO-K1 KCNQ1, thallium flux FluxOR fluorescence; active compounds read high; B-score at 10 µM; 310,000 tested, 0.35% active; AID 2648, 2010;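 active = fluorescence ratio B-score, a plate-corrected score, at least three library SD, with initial intensity B-score within 5 SD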
#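 Schedule – 37 °C overnight plating, 90-min dark dye load, 20-min compound pretreatment · System – stable KCNQ1 CHO-K1 line · Probe or stimulus – thallium- and potassium-containing depolarizing buffer · Measured by – kinetic FluxOR fluorescence, 10 s baseline plus 110 s post-stimulus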
# KCNK3 inh: human KCNK3 channel inhibitors, primary screen, CHO cells, FluxOR thallium flux, B-score. AID 602410, 2012. Potassium channel subfamily K member 3 (Homo sapiens), O14649. 340,000 tested, 0.84% active. B-score at 10 µM. FluxOR fluorescence; active compounds read low;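 active = B-score under library mean minus 4 SD, starting fluorescence ratio at most library mean plus 5 SD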;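 also: more negative B-score means stronger inhibition of thallium flux through KCNK3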
# KCNK9 block: KCNK9 potassium channel inhibitors, primary screen, HEK293 cells, thallium flux; 310,000 tested, 1.2% active; FluxOR thallium flux fluorescence; active compounds read low; B-score at 10 µM;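 active = ratio B-score over 3 SD below the library mean, with starting fluorescence within 5 SD of its mean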;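 also: negative B-score means less thallium flux so channel inhibition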
# hERG rescue: hERG rescue from dofetilide block, primary screen, cell-based, CHO-hERG, FluxOR thallium flux, dofetilide IC70. Voltage-gated inwardly rectifying potassium channel KCNH2 (Homo sapiens), Q12809. dofetilide IC70 present. activation (rescue from dofetilide block), less the hit threshold, % at 10 µM. 310,000 tested, 0.51% active. AID 1511, 2009;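 active = activation above the mean of controls blocked by dofetilide plus 5 SD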;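 also: thallium influx through hERG after potassium depolarization seen as dye fluorescence rise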
# Kir21 block: inhibitors of mouse Kir2.1 inward-rectifier potassium channel | AID 1672, 2009 | HEK293-Kir2.1, FluxOR thallium flux fluorescence; active compounds read low | B-score at 10 µM | 310,000 tested, 0.85% active;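 active = fluorescence ratio B-score at or below minus 3 SD of library scores, with starting-brightness B-score within 2 SD, cut at about -4.2 in these data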;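 also: channel flux triggered by added potassium and thallium sulfate stimulus; B-score of peak minus minimum fluorescence over baseline after thallium stimulus; more negative B-score means stronger Kir2.1 block with less thallium influx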
# An asterisk follows results filed as active; i = inactive; . = no result shown.
SMILES,KCNQ1 inh,KCNQ1 act,KCNK3 inh,KCNK9 block,hERG rescue,Kir21 block
O=C(O)CN1C(=O)/C(=C\c2cc(Br)ccc2OCc2ccccc2Cl)SC1=S,i,i,i,i,-10,0.76
Cc1ccc(-n2ncc3c(SCC(N)=O)ncnc32)cc1C,i,i,i,i,-1,0.57
CCCCCC(=O)OC(CN1CCCCCC1)CN1CCCC1=O (stereo unspecified),10*,i,i,i,-5,1.2
CCCCNC(=S)NC(=O)c1ccc(Cl)cc1Cl,i,i,i,i,-6,0.55
Cc1cc(C)nc(/N=C(\N)Nc2ccc(CC(=O)OC(C)C)cc2)n1,i,10*,i,i,-10,-2.8
CCCC1CCC(c2ccc(C(N)=O)cc2)CC1 (stereo unspecified),i,i,i,i,-2,0.51
Cc1cc(C)c2nc(N(CCCN(C)C)C(=O)C3=COCCO3)sc2c1,i,i,i,i,-11,-2.8
COc1ccc(C(=O)NC(=S)NNC(=O)c2ccc(C)cc2)cc1,i,13*,i,i,-6,1.7
CCCCNc1c(-c2ccc(SC(C)CC)c(OC)c2)nc2ccc(Cl)cn12 (stereo unspecified),.,.,i,.,.,.
CCOC(=O)c1c(NC(=O)C(NCCN(C)C)c2ccccc2)sc2c1CCCC2 (stereo unspecified),i,i,i,i,-24,-6.2*
C=CCSc1nnc(NC(=O)Cn2cnc3c2c(=O)n(C)c(=O)n3C)s1,i,i,i,i,10*,-0.99
NC(=NC(=O)c1cccc(C(F)(F)F)c1)c1ccc(C(F)(F)F)cn1,i,i,i,-7*,-10,-0.34
O=C(NCc1ccccn1)c1ccccc1OCc1ccc(F)cc1,i,i,i,i,-17,-1.1
O=C(CCn1c(=O)oc2ccccc21)Nc1nc2ccccc2s1,i,i,i,-7.2*,-11,0.02
CCOc1cc(C)c(S(=O)(=O)NCCCn2ccnc2)cc1C,i,i,i,i,-1,-0.78
COc1ccc(CCN2CCC(Nc3nc4ccccc4n3Cc3ccc(F)cc3)CC2)cc1,i,i,i,i,.,-6.8*
CC(=O)C1=C(C)NC(SCC(=O)c2ccc(C)cc2)=C(C#N)C1c1ccco1 (stereo unspecified),6*,i,.,i,-12,1.6
O=c1ncc(F)c[nH]1,i,i,.,i,-4,-0.05
CN1CCN(Cc2ccc(-c3ccc(Cl)cc3)o2)CC1,i,i,i,i,-7,-4.7*
NNC(=O)C1CC(O)CN1S(=O)(=O)c1ccc2ccccc2c1 (stereo unspecified),.,.,i,.,.,.
Clc1ccc(OCCOCCN2CCc3ccccc3C2)c(Cl)c1,i,i,i,i,-18,-15*
CCC1CCCCN1C(=O)c1cccc(S(=O)(=O)Nc2cc(C(F)(F)F)ccc2Cl)c1 (stereo unspecified),7*,i,i,i,-15,-0.33
COCCCn1c(SCC(=O)NC2CCS(=O)(=O)C2)nnc1-c1ccc(Cl)cc1 (stereo unspecified),.,.,i,.,.,.
Cc1c(CCOC(=O)C23CC4CC(CC(C)(C4)C2)C3)sc[n+]1CC(=O)c1ccccc1,i,i,i,i,-15,-2.2
CCCOC(=O)/C(C(N)=NCc1ccccc1)=C(\O)OCCC,i,i,i,-6.6*,-8,-2.6
SMILES,KCNQ1 inh,KCNQ1 act,KCNK3 inh,KCNK9 block,hERG rescue,Kir21 block
O=C(CSc1cn[nH]n1)Nc1cccc(C(F)(F)F)c1,i,i,i,-7.5*,-10,-1.7
Cc1nc(-n2ncc(C#N)c2N)c2c3c(sc2n1)CCC3,i,i,i,i,-7,-0.01
COc1ccc(C(=O)CC(=O)C(=O)Nc2cc(Cl)c(OC)cc2OC)cc1,i,i,i,i,-7,-1
O=C(NCCSc1ccc(Br)cc1)c1ccc2nc[nH]c2c1,i,i,i,i,-12,0.1
O=C(CN1CCN(Cc2ccccc2Cl)C1=O)N1CCCCCC1,i,i,i,i,-7,0.05
Cc1ccc(C(=O)c2cc(C)sc2NC(=O)CN2CCN(C(=O)c3ccco3)CC2)cc1,9*,i,i,i,-20,0.15
N#CC(NC(=O)OCc1ccccc1)c1ccccc1 (stereo unspecified),i,i,i,i,-12,-0.4
C=CCn1c(SCc2ccc(C#N)cc2)nnc1-c1cccc(Cl)c1,i,i,i,i,-16,-11*
Cc1cc(C)c2c(=O)n(CC(=O)N3CCC(Cc4ccccc4)CC3)sc2n1,i,i,.,i,-4,-1.5
Cc1cc(-n2c(C)cc(C(=O)CSc3ncnc4ccccc34)c2C)no1,6*,i,i,i,-19,0.84
Cn1nc(-c2ccc(Cl)cc2)c2cc(C(=O)N3CCN(c4ccccn4)CC3)sc21,i,i,-13*,i,-6,0.11
CC(=O)c1ccccc1NS(=O)(=O)c1cccc2nsnc12,i,i,i,i,-3,0.84
COc1ccc2nc(NC(=O)CC3Oc4ccccc4NC3=O)sc2c1 (stereo unspecified),i,i,i,i,-7,0.79
Cc1cc(C)n2nc(C(=O)N3CCOCC3)nc2n1,i,i,i,i,8.0*,-0.4
COC(=O)[C@]1(C)N[C@H](CN(C)C(C)=O)[C@@H]2C(=O)N(Cc3ccccc3)C(=O)[C@@H]21,.,.,i,.,.,.
CC(Cc1cccs1)NC(=O)CCCn1nnnc1CN1CCOCC1 (stereo unspecified),i,i,i,i,-7,-0.46
N#CC1=C(N)NC(SCC(=O)Nc2ccccc2)=C(C#N)C12CCCC2,10*,i,i,i,-15,1.1
CN1CCN(c2ccccc2NC(=O)c2ccc(-c3ccccc3)cc2)CC1,i,i,-8.8*,i,-14,-1.8
C=CCn1c(=NC(=O)CN2C(=O)CCC2=O)sc2cccc(OC)c21,i,i,i,i,-7,-0.05
Cn1c(SCC(=O)Nc2cc(Cl)cc(Cl)c2)nnc1-c1ccc2nonc2c1,i,i,i,i,-9,0.6
CC(C)N=C(NS(=O)(=O)c1ccccc1)C(Cl)(Cl)Cl,i,i,i,i,-5,-1.1

# High-throughput results as filed in PubChem BioAssay.
